From PubChem BioAssay
Compounds with a hit are over-represented: about 1.5% of the library has one in this group of screens.
MsrA inhibitor: inhibitors of bovine MsrA; purified bovine MsrA, absorbance read-out; inhibition, % at 15.5 µM; AID 651718; 360,000 compounds, 0.75% hits
bovine MsrA act: bovine methionine sulfoxide reductase A activation; purified bovine MsrA, absorbance read-out; activation, % at 10.6 µM; 360,000 compounds, 0.3% hits; AID 602163; in the data active = activation above about 7.5%
TbMetRS inhib: blocks T. brucei methionyl-tRNA synthetase activity | purified T. brucei MetRS, ATP depletion, Kinase-Glo luminescence | inhibition, % at 11.9 µM | 360,000 compounds, 0.4% hits;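 active = inhibition above a per-plate cutoff of the control wells' mean inhibition plus 3 SD, cut at about 5.5% in these data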
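assay system = parasite MetRS enzyme | timing = 15 min preincubation, 2 h reaction, all 25 °C | evaluation = percent inhibition relative to median high and low control wells | medium = HEPES buffer containing pyrophosphatase, BSA, spermine, DTT | compound = single dose, 11.9 µM final nominal, 0.9% final DMSO | detection = Kinase-Glo luminescence, ATP depletion format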
procasp7 counter: counter-screen for procaspase-3 activators: activators of human procaspase-7. recombinant procaspase-7, Ac-DEVD-pNA absorbance 405 nm; D23A/D198A/D206A triple mutant, cannot self-cleave; scale: DMSO 0, 5 µM enzyme 100. P55210. activation, % at 8.5 µM. 330,000 compounds, 0.093% hits;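 active = percent activation above the screen-wide mean plus 3 SD, cut at about 25% in these data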
Target sequence (P55210 whole entry D23A/D198A/D206A): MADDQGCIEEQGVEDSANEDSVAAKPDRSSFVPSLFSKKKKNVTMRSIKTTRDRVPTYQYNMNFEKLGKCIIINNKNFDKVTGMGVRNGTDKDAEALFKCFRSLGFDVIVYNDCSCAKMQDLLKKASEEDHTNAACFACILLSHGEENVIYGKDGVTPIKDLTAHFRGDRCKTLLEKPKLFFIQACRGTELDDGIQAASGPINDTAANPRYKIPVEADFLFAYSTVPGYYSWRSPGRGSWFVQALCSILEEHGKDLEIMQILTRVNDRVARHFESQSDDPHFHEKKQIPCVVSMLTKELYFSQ
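Assay system: Uncleavable procaspase-7 mutant enzyme / Input: 2 µM procaspase-7 mutant as dispensed / Dosing: single nominal 8.5 µM compound dose, 0.8% DMSO final / Timing: 1 h enzyme–compound preincubation and 2 h substrate reaction, both 25 °C / Detection: p-Nitroaniline absorbance at 405 nm, read at 0 and 120 min / Replication: singlicate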
procasp3 activ: activators of human procaspase-3; P42574; AID 463141; activation, % at 8.5 µM; 330,000 compounds, 0.11% hits; recombinant procaspase-3 D3A, Ac-DEVD-pNA absorbance 405 nm;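 active = activation above the mean of all tested compounds plus 3 SD, cut at about 21% in these data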
Target sequence (P42574 whole entry D9A/D28A/D175A): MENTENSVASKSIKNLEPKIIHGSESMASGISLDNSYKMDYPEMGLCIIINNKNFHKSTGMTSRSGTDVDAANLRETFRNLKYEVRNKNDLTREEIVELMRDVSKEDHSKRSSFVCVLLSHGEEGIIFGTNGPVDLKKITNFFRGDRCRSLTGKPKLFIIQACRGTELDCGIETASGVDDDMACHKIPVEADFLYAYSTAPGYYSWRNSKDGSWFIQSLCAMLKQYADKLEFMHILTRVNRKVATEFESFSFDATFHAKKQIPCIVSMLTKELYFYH
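Technique: 405 nm absorbance of p-nitroaniline, reads at 0 and 120 min; Test system: Procaspase-3 D3A mutant; Incubation: 1 h enzyme-compound preincubation, then 2 h substrate reaction, 25 °C; Repeats: singlicate, each compound tested once; Benchmarks: low control DMSO wells, high control DMSO plus 5 µM PC-3 D3A.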
MsrA activ conf: confirmation of bovine methionine sulfoxide reductase A activators; shares compounds with bovine MsrA act; purified bovine MsrA, absorbance read-out; activation, % at 10.6 µM; 1,000 compounds, 12% hits; AID 602270; in the data active = activation above about 4%;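 also: enzyme coupled to thioredoxin and thioredoxin reductase with NADPH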
Tb MetRS conf: confirmation of Trypanosoma brucei MetRS inhibitors. shares compounds with TbMetRS inhib. T. brucei MetRS enzyme, luminescence (ATP depletion). inhibition, % at 11.9 µM. 1,400 compounds, 93% hits; in the data active = inhibition above about 7%
Jurkat tox: counter-screen for T. brucei MetRS inhibitors: Jurkat cell cytotoxicity | 1,400 compounds, 12% hits | AID 624413 | Jurkat cells viability, ATP luminescence | inhibition, % at 8.3 µM | shares compounds with TbMetRS inhib; in the data active = inhibition above about 15%
Tb MetRS inh FP: T. brucei MetRS inhibition, orthogonal assay. shares compounds with TbMetRS inhib. purified T. brucei MetRS, fluorescence polarization. inhibition, % at 11.9 µM. 1,400 compounds, 44% hits. AID 651607; in the data active = inhibition above about 17%
MsrA conf: confirmation of bovine MsrA inhibitors; shares compounds with MsrA inhibitor; inhibition, % at 15.5 µM; 2,300 compounds, 41% hits; purified bovine MsrA, absorbance read-out;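 also: coupled to thioredoxin reductase with NADPH and selenocystamine and DMSO as substrate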
Numbers stand for hits; 0 = inactive; - = no result given. Rule as the data show it, unless noted: active = inhibition above about 4.5%; inactive = the rest.

SMILES	MsrA inhibitor	bovine MsrA act	TbMetRS inhib	procasp7 counter	procasp3 activ	MsrA activ conf	others
C[C@H](O)[C@@H]1CN2CCc3c([nH]c4ccccc34)[C@@H]2C[C@@H]1N(C)C(=O)Nc1ccccc1	0	0	0	-	-	-
CC(C)C[C@H]1COc2c(Cl)cccc2S(=O)(=O)N1	0	-	-	-	-	-
Cc1[nH]c2ccccc2c1CC(=O)Nc1ccc(Nc2cccnc2)c(Br)c1	0	-	-	-	-	-
C[C@H]1COc2cc(N3CCCC3)ccc2S(=O)(=O)N1	0	-	-	-	-	-
CCCCCCCCN1C(=O)[C@@H](CC(=O)N2CCCC2)C[C@@]2(C(=O)OC)C1=C[C@H](C1CCCC1)O[C@@H]2C	0	-	-	-	-	-
O=C(O)C1=C[C@H](C2CC2)C[C@H](OCc2ccc(CO)cc2)O1	0	0	0	0	0	-
O=C(NCC1CCCO1)c1cc2n(n1)C(C(F)(F)F)CC(c1ccc(Br)cc1)N2 (centres undefined)	0	11	0	0	0	0
FC(F)(F)c1cc(Oc2ccccc2)nc(-c2ccccn2)n1	0	9.7	0	0	0	0
Nn1cnc2c(ncn2C2OC(CO)C(O)C2O)c1=O (centres undefined)	0	0	0	-	-	-
C=C1CCC[C@]2(C)C[C@H]3OC(=O)C(CN(C)CC(OC)OC)[C@H]3CC12 (some centres undefined)	0	8.7	0	0	0	0
COc1cccc(C(=O)N2CCC[C@@H]2C(=O)N2CCC[C@@H]2C(=O)NCc2ccccc2)c1	0	-	-	-	-	-
Cc1ccc(NC(=O)CN(C)C(=O)c2cccc(S(=O)(=O)N3CCc4ccccc4C3)c2)cc1	0	10.3	0	-	-	0
Cn1ncc2c(=O)n(CC(=O)NC34CC5CC(CC(C5)C3)C4)cnc21	0	9.0	0	0	0	0
CCOc1ccccc1-c1nc(-c2ccncc2)no1	0	8.4	0	0	0	0
Cc1ccc(NC(=O)COC(=O)C2CCN(c3ccc(C(F)(F)F)cn3)CC2)cc1C	0	0	0	0	0	-
O=C(O)c1cc(-c2ccc(/C=N/N3C(=O)C4C5C=CC(C6CC56)C4C3=O)o2)ccc1Cl (centres undefined)	5.4	0	0	0	0	-	MsrA conf=7.8
Cc1ccc(CN2CCN(CC(=O)N=Nc3c(O)[nH]c4ccccc34)CC2)cc1	0	0	0	0	0	-
O=C(N/N=C/C=C\c1cccc([N+](=O)[O-])c1)c1ccccn1	0	0	0	0	0	-
Cc1nc(/C=[N+](\[O-])C(C)(C)/C=N/O)n(O)c1C	6.7	0	0	0	0	-	MsrA conf=4.6
O=C(OCC(=O)c1c[nH]c2ccccc12)c1ccc([N+](=O)[O-])s1	0	16	10	0	0	6.6	Tb MetRS conf=23;Jurkat tox=0;Tb MetRS inh FP=0
CCOC(=O)C(/C=C(\C#N)C(=O)OCC)=C(/N)N1CCN(c2ccccc2)CC1	6.8	0	40.5	0	0	-	Tb MetRS conf=57.6;Jurkat tox=0;Tb MetRS inh FP=28.3;MsrA conf=5.3
O=C(NC(C(=O)N1CCCC1C(=O)NC1CCCC1)c1ccccc1)c1cccs1 (centres undefined)	0	-	-	-	-	-
COc1ccc(CNC(=O)c2c(C)oc3c2C(=O)c2ccccc2C3=O)cc1	7.6	7.9	0	0	0	8.0	MsrA conf=9.0
O=C1C(Cl)=C(Nc2ccc3cn[nH]c3c2)C(=O)c2ccccc21	17	26	0	0	0	15	MsrA conf=10
O=C(NCc1cccc(Cl)c1)c1cccc(S(=O)(=O)N2CCCCC2)c1	0	0	0	0	0	-
SMILES	MsrA inhibitor	bovine MsrA act	TbMetRS inhib	procasp7 counter	procasp3 activ	MsrA activ conf	others
Cc1ccc(C)n1-n1cnc2scc(-c3cccs3)c2c1=O	5.5	0	0	0	0	-	MsrA conf=0
CCN(C(=O)CSc1nc2ccc(OC)cc2[nH]1)C1CCS(=O)(=O)C1 (centres undefined)	0	0	0	0	0	-
COc1cc(C=c2c3ccccc3n3c2cc(-c2ccccc2)[n+]3C)cc(OC)c1OC	12	18	0	-	-	9.9	MsrA conf=0
O=C(Nc1cccc(-c2cnc3ccccc3n2)c1)c1cccc(NC(=O)c2ccco2)c1	0	0	0	0	0	-
CC1(C)CC(N2CCCCC2)=CC(=[N+]2CCCCC2)C1	10.5	0	0	0	0	-	MsrA conf=8.1
CSc1ccc(/C=C2\CCn3c2nc2cc(C(=O)O)ccc2c3=O)cc1	5.0	10	0	0	0	0	MsrA conf=4.8
CCOc1ccc(-c2noc(-c3ccncc3)n2)cc1OCC	0	0	0	0	0	-
CCc1cc2c(nc1CC)CCCN2S(=O)(=O)c1ccc(C#N)cc1	0	-	-	-	-	-
O=C1C(=O)c2cccnc2-c2ncccc21	0	95	15	-	-	76	Tb MetRS conf=9.7;Jurkat tox=97;Tb MetRS inh FP=0
CC(=O)N(c1nc2ccccc2s1)N1C(=O)c2ccccc2C1=O	0	-	-	-	-	-
O=C1c2ccccc2C(=O)c2cc(S(=O)(=O)Nc3ccccc3)ccc21	29	10.0	0	0	0	5.8	MsrA conf=31
CCCCCCCCN1C(=O)[C@@H](CC(=O)NCCCCc2ccccc2)C[C@@]2(C(=O)OC)C1=C[C@H](C1CCCC1)O[C@@H]2C	0	-	-	-	-	-
O=C(CCNS(=O)(=O)c1cccc2nonc12)Nc1ccc(Cl)cc1	0	13	10	0	0	0	Tb MetRS conf=21;Jurkat tox=0;Tb MetRS inh FP=0
O=c1[nH]c(CN2CCN(CCO)CC2)nc2ccccc12	0	8.9	0	0	0	0
COc1cc(OC)cc(-c2nc3ccccc3s2)c1	0	0	0	0	0	-
Fc1ccc(-c2nc3ccc(Br)cn3c2Cc2cccc(Cl)c2)cc1	0	8.2	0	-	-	0
Cc1ccc(-c2c(C#N)c(N)n(-c3ccccc3C)c(=O)c2C#N)cc1	0	0	0	-	-	-
Cc1ccc(NC(=S)N/N=C/c2c(C)[nH]c3ccccc23)cc1	0	0	0	0	0	-
CCCN(CCC)C1=CC(=[N+]2CCCC2)CC(C)(C)C1	5.1	0	0	0	0	-	MsrA conf=0
O=C(COC(=O)c1ccc(F)cc1F)Nc1cccnc1Cl	0	0	0	0	0	-
O=C(c1ccccc1)c1coc2c1C(=O)c1ccccc1C2=O	19	8.2	0	0	0	16	MsrA conf=26
CCOC(=O)N(C)C[C@@H]1OCc2cn(nn2)CCCC(=O)N([C@H](C)CO)C[C@H]1C	0	-	-	-	-	-
COc1cccc(NC(=O)CN(C)C(=O)c2ccc(-n3cncn3)c([N+](=O)[O-])c2)c1	0	0	0	0	0	-
